For 6 molecules, Activity and IC50 results are on record in ChEMBL document CHEMBL1155796, “Lupane-type triterpenoids from Microtropis fokienensis and Perrottetia arisanensis and the apoptotic effect of 28-hydroxy-3-oxo-lup-20(29)-en-30-al” (J Nat Prod, 2008).

Values after ≈ are worked out from the molar mass of the structure shown. Active and inactive are the calls of the source. The calls are words filed in the database; no cut-off is given here.

Experiment [1] deals with HL-60. The experiment can be described thus: Cell cycle arrest in human HL60 cells assessed as accumulation at subG1 cells at 2.5 ug/ml after 24 hrs. It is filed as functional. The essentials: (§1)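 Treated and control HL60 cells harvested, washed in cold PBS, fixed in 70% ethanol and held at 4 °C. […] DNA content read by flow cytometry. Fractions in sub-G1, G0/G1, S and G2/M assigned by cell-cycle modelling software.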

For experiment [2], the system named is HL-60. The experiment can be described thus: Cell cycle arrest in human HL60 cells assessed as accumulation at G0/G1 cells at 1.250 ug/ml after 24 hrs. It is filed as functional. The essentials: as §1
The test system of experiment [3] is HL-60. Briefly: Cell cycle arrest in human HL60 cells assessed as accumulation at S cells at 5 ug/ml after 24 hrs. The format is functional. The essentials:
as §1

Experiment [4] relates to MCF7. The experiment can be described thus: Cytotoxicity against human MCF7 cells by MTT assay. The format is functional, cell-based. An outline of the steps:
(§2)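 Freshly trypsinized cells were seeded at 5000-10 000 per well, and compounds were added from DMSO stocks and left for 3 days. Attached cells were then given MTT ([…], 1 h) and dissolved in DMSO, with absorbance read at 550 nm.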

Experiment [5] deals with HL-60. The experiment can be described thus: Cell cycle arrest in human HL60 cells assessed as accumulation at subG1 cells at 1.250 ug/ml after 24 hrs. It is filed as functional. An outline of the steps: as §1
Experiment [6] has as its system HL-60. The experiment can be described thus: Cell cycle arrest in human HL60 cells assessed as accumulation at subG1 cells at 5 ug/ml after 24 hrs. The format is functional. An outline of the steps: as §1
Experiment [7] has as its system HL-60. Briefly: Induction of apoptosis in human HL60 cells assessed as effect on Bcl2 protein level by Western blotting. It is filed as functional, cell-based. The essentials: (§3)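 Lysate cleared at 20000g, 30 min, 4 °C and protein measured by BCA. 50 µg resolved on 12% SDS-PAGE, blotted to PVDF and probed for PARP, Bax and Bcl-2, with β-tubulin as loading control.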

Experiment [8] is described as follows: Cytotoxicity against human Hep3B cells by MTT assay. The format is functional, cell-based, Hep 3B2. The essentials:
as §2

Experiment [9] relates to Ca9-22. The experiment can be described thus: Cytotoxicity against human sCa9-22 cells by MTT assay. It is filed as functional, cell-based. The essentials: as §2
The subject of experiment [10] is HL-60. The experiment can be described thus: Cell cycle arrest in human HL60 cells assessed as accumulation at G0/G1 cells at 5 ug/ml after 24 hrs. It is filed as functional. An outline of the steps:
as §1

Experiment [11] concerns HL-60. The experiment can be described thus: Cell cycle arrest in human HL60 cells assessed as accumulation at G2 cells at 2.5 ug/ml after 24 hrs. It is filed as functional. The essentials: as §1
Experiment [12] concerns HL-60. The experiment can be described thus: Cell cycle arrest in human HL60 cells assessed as accumulation at G0/G1 cells at 2.5 ug/ml after 24 hrs. It is filed as functional. The essentials: as §1
Experiment [13] deals with HL-60. The experiment can be described thus: Cell cycle arrest in human HL60 cells assessed as accumulation at subG1 cells at 0.625 ug/ml after 24 hrs by flow cytometry. It is filed as functional. The essentials: as §1
A general note: In flow cytometry, cells or beads pass a laser one at a time.

Experiment [14] concerns HL-60. The experiment can be described thus: Cell cycle arrest in human HL60 cells assessed as accumulation at G0/G1 cells at 0.625 ug/ml after 24 hrs by flow cytometry. The format is functional. An outline of the steps: as §1
For experiment [15], the system named is HL-60. The experiment can be described thus: Cell cycle arrest in human HL60 cells assessed as accumulation at G2 cells at 1.250 ug/ml after 24 hrs. The format is functional. The essentials: as §1
For experiment [16], the system named is HL-60. Briefly: Cell cycle arrest in human HL60 cells assessed as accumulation at G2 cells at 0.625 ug/ml after 24 hrs by flow cytometry. It is filed as functional. The essentials:
as §1

Experiment [17] has as its system HL-60. Briefly: Cell cycle arrest in human HL60 cells assessed as accumulation at S cells at 2.5 ug/ml after 24 hrs. It is filed as functional. The essentials:
as §1

For experiment [18], the system named is A549. Briefly: Cytotoxicity against human A549 cells by MTT assay. It is filed as functional, cell-based. An outline of the steps:
as §2
(Tetrazolium assays rely on reduction of a dye to a coloured formazan, in cell work by metabolically active cells.)

Experiment [19] deals with HL-60. The experiment can be described thus: Induction of apoptosis in human HL60 cells assessed as increase in Bax protein level by Western blotting. The format is functional, cell-based. The essentials:
as §3
Background: In western blotting, separated proteins are transferred to a membrane and probed.

Experiment [20] deals with HL-60. Briefly: Cell cycle arrest in human HL60 cells assessed as accumulation at G2 cells at 5 ug/ml after 24 hrs. It is filed as functional. An outline of the steps:
as §1

Experiment [21] has as its system HL-60. The experiment can be described thus: Cytotoxicity against human HL60 cells by MTT assay. The format is functional, cell-based. The essentials:
as §2

For experiment [22], the system named is HL-60. Briefly: Cell cycle arrest in human HL60 cells assessed as accumulation at S cells at 0.625 ug/ml after 24 hrs by flow cytometry. It is filed as functional. The essentials: as §1
Experiment [23] deals with HepG2. Briefly: Cytotoxicity against human HepG2 cells by MTT assay. It is filed as functional, cell-based. An outline of the steps: as §2
For experiment [24], the system named is HL-60. Briefly: Induction of apoptosis in human HL60 cells assessed as PARP cleavage by Western blotting. The format is functional, cell-based. An outline of the steps: as §3
The subject of experiment [25] is HL-60. Briefly: Cell cycle arrest in human HL60 cells assessed as accumulation at S cells at 1.250 ug/ml after 24 hrs. It is filed as functional. The essentials: as §1
Experiment [26] deals with MDA-MB-231. The experiment can be described thus: Cytotoxicity against human MDA-MB-231 cells by MTT assay. It is filed as functional, cell-based. An outline of the steps:
as §2

Experiment [27] deals with B16. Briefly: Cytotoxicity against mouse B16 cells. The format is functional, cell-based.

`C=C(C=O)[C@@H]1CC[C@]2(CO)CC[C@]3(C)[C@H](CC[C@@H]4[C@@]5(C)CCC(=O)C(C)(C)[C@@H]5CC[C@]43C)[C@@H]12`: the Activity in [1] is on record as 10.2%; in experiment [2] it was 55.5%; in experiment [3] it was 19.8%; in experiment [5], 2.8%; in [6], 57.8%; in experiment [10], 14.6%. Moreover, the Activity in [11] was 11.5%; in experiment [12], 56%; in [13] it was 1.6%; in [14] it was 54.2%; in [15], 11.2%; in [16] it was 13.9%. Also, the Activity in experiment [17] came out at 22.3%; in experiment [20], 7.8%; in experiment [22], 30.3%; in experiment [25], 30.5%. Further, the IC50 was 2.9 µg/mL (≈ 6.38 µM) in [4]; 4.7 µg/mL (≈ 10.3 µM) in experiment [8]; 1.4 µg/mL (≈ 3.08 µM) in experiment [9]; 16.4 µg/mL (≈ 36.1 µM) in experiment [18]; 1.6 µg/mL (≈ 3.52 µM) in experiment [21]; 12.6 µg/mL (≈ 27.7 µM) in experiment [23]. In addition, the IC50 in experiment [26] is 7.9 µg/mL (≈ 17.4 µM). The outcome in experiment [7] was inactive. In addition, the outcome in experiment [19] and in [24] was Active.
`C=C(CO)[C@@H]1CC[C@]2(C)CC[C@]3(C)[C@H](CC[C@@H]4[C@@]5(C)CCC(=O)C(C)(C)[C@@H]5CC[C@]43C)[C@@H]12` displayed an IC50 in experiment [27] of 9.2 µg/mL (≈ 20.9 µM).
In the case of `C=C(C)[C@@H]1CC[C@]2(CO)CC[C@]3(C)[C@H](CC[C@@H]4[C@@]5(C)CC[C@@H](O)C(C)(C)[C@@H]5CC[C@]43C)[C@@H]12` [3-EPI-BETULIN], the IC50 was 16 µg/mL (≈ 36.1 µM) in experiment [4]; 9.3 µg/mL (≈ 21 µM) in [8]; over 20 µg/mL in experiment [9]; 15.7 µg/mL (≈ 35.5 µM) in [18]; 1.7 µg/mL (≈ 3.84 µM) in [21]; 6.7 µg/mL (≈ 15.1 µM) in experiment [23]. In [26], this molecule displayed an IC50 of over 20 µg/mL.
As for `C=C(C)[C@@H]1CC[C@]2(C(=O)O)CC[C@]3(C)[C@H](CC[C@@H]4[C@@]5(C)CC[C@H](O)C(C)(C)[C@@H]5CC[C@]43C)[C@@H]12` [BETULINIC ACID], the IC50 in [4] was 4 µg/mL (≈ 8.76 µM); in experiment [27], 5 µg/mL (≈ 10.9 µM); in [8] it was 1.7 µg/mL (≈ 3.72 µM); in [9], over 20 µg/mL; in experiment [18], 2.8 µg/mL (≈ 6.13 µM); in experiment [21], 2 µg/mL (≈ 4.38 µM). Further, the IC50 amounted to 3.1 µg/mL (≈ 6.79 µM) in experiment [23] and 3.5 µg/mL (≈ 7.66 µM) in experiment [26].
As for `COc1cccc2c1C(=O)c1c(O)c3c(c(O)c1C2=O)C[C@@](O)(C(=O)CO)C[C@@H]3O[C@H]1C[C@H](N)[C@H](O)[C@H](C)O1` [DOXORUBICIN], the IC50 in experiment [4] was found to be 0.32 µg/mL (≈ 0.589 µM); in [8], 0.27 µg/mL (≈ 0.497 µM); in experiment [9] it was 0.09 µg/mL (≈ 0.166 µM); in experiment [21], 0.003 µg/mL (≈ 0.00552 µM); in experiment [23], 0.17 µg/mL (≈ 0.313 µM); in experiment [26], 0.15 µg/mL (≈ 0.276 µM).
On to `C=C(C)[C@@H]1CC[C@]2(C(=O)O)CC[C@]3(C)[C@H](CC[C@@H]4[C@@]5(C)CC[C@@H](O)C(C)(C)[C@@H]5CC[C@]43C)[C@@H]12` [EPIBETULINIC ACID], for which the IC50 is 9.7 µg/mL (≈ 21.2 µM) in experiment [4]; 8.1 µg/mL (≈ 17.7 µM) in [8]; 9.7 µg/mL (≈ 21.2 µM) in [18]; 2.3 µg/mL (≈ 5.04 µM) in experiment [21]; 9.3 µg/mL (≈ 20.4 µM) in experiment [23]; 9.2 µg/mL (≈ 20.1 µM) in experiment [26].

One may read the IC50 as the concentration needed to halve the response being measured. Lower therefore signals higher potency.
